Fewer inactive variants are shown than the library holds.
B1: tRNA (parent)
chain: GUUCCGUUGGCGUAAUGGUAACGCGUCUCCCUCCUAAGGAGAAGACUGCGGGUUCGAGUCCCGUACGGAACG

Variants of: B1
Assay: yeast fitness relative to wild type (ratio to wild type); higher = fitter; tRNA-Arg(CCU), competitive growth, 37 C, YPD
Outline: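 Variants of the tRNA-Arg(CCU) gene, chemically synthesised with a 3% per-site mutation rate at 69 sites, were placed at the native genomic locus in Saccharomyces cerevisiae. The pooled strains were competed in YPD at 37°C for 24 hours in six parallel replicates. Gene amplicons from the start population and from each end population were read by 100-nucleotide paired-end sequencing. Darwinian fitness relative to wild type came from changes in genotype frequencies; genotypes needed ≥ 100 starting reads, and estimates < 0.5 were set to 0.5.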

Row | Variant | yeast fitness
1 | C27U C30U C34G A37C A57G C61A | ≤ 0.5
2 | U28C A45U A70U | 0.773
3 | U28A A45G C66U | 0.538
4 | C27U U59A A65U | ≤ 0.5
5 | U28A G58C | 0.798
6 | U28A G58A | 0.913
7 | C27U G63A A65G | ≤ 0.5
8 | U28A C49U U54G | ≤ 0.5
9 | U28A U32G A65U | ≤ 0.5
10 | U28C C30A C49U | ≤ 0.5
11 | U28A C29G G51A G56A A69C | ≤ 0.5
12 | U28A C33G A36U A40G U54C | 0.528
13 | U28A A43C G48A A70C | 0.577
14 | C27U G39C C49U G63C | ≤ 0.5
15 | C27U G38C G44C | 0.531
16 | U28A A57G C60A | 0.569
17 | U28A U32C A70G | 0.604
18 | C27U U32C A70C | 0.68
19 | C27U U28G A40C C46A C49U | 0.995
20 | C27U C49A U64C G67A | ≤ 0.5
21 | U28A G52A A57U C60U A65G G68A | 0.59
22 | C27U C46G A65G | 0.725
23 | C27U C34G A57G C62A | ≤ 0.5
24 | C27U C31A G63A | ≤ 0.5

Row | Variant | yeast fitness
25 | C27U C34G A37C | ≤ 0.5
26 | C27U G51A | 0.836
27 | U28A U35C | 0.753
28 | U28C A37C A40U G50A C60G | ≤ 0.5
29 | C27U G68U | 0.755
30 | C27U G68A | 0.822
31 | C27U G68C | 0.757
32 | C27U G51C C62G | ≤ 0.5
33 | C27U C33A | 0.618
34 | C27U C33G A43G A57G C61U C62U | 0.509
35 | U28A A42C C49G C62U | 0.585
36 | U28A A42G A57G | ≤ 0.5
37 | U28C A42C U54G | ≤ 0.5
38 | U28C A43C G44C C61A | 0.548
39 | U28A A45C C46G G67A | 0.532
40 | U28C C29G C49U | ≤ 0.5
41 | C27U C31U U53C A70U | ≤ 0.5
42 | U28A G38C | 0.541
43 | U28A G38A | 0.772
44 | U28A C31G A42U C49G G67U | ≤ 0.5
45 | U28A A43C A57C | 0.608
46 | U28C C30U U59C | ≤ 0.5
47 | U28C A36G | 0.989
48 | C27U C33U A40C C55A | ≤ 0.5

Row | Variant | yeast fitness
49 | C27U C66A | 0.701
50 | U28A A36G C66G | ≤ 0.5
51 | C27U G58C A69C | 1.05
52 | U28C A57U | 0.823
53 | C27U C31G A69U | 0.624
54 | U28C A45G | 0.948
55 | U28C C33A A42C A45U | ≤ 0.5
56 | C27U G41C U64C A70C | 0.675
57 | C27U G58C | 1.02
58 | C27U G58A | 0.899
59 | C27U C46U G48A | 0.888
60 | U28C A42U | 0.816
61 | U28C A37C A70C | ≤ 0.5
62 | C27U G44A C49U G52A A57C | ≤ 0.5
63 | C27U G48A C49U A65G | 0.714
64 | U28C C31U A36C G41C U47A | ≤ 0.5
65 | C27U U28A U32A C34U A36C C55A G68A | ≤ 0.5
66 | C27U C34U U35C U47C U53G A69U | ≤ 0.5
67 | U28A G51C C55G A57C U64A G67C | ≤ 0.5
68 | U28A G38A C55G | ≤ 0.5
69 | C27U G38A C66A | 0.645
70 | C27U C33G C55G C61U | 0.539
71 | C27U G51C U59C C62A | ≤ 0.5
72 | U28C A65C | 0.85

Row | Variant | yeast fitness
73 | U28A C34A A40G C66A | ≤ 0.5
74 | U28C C30G A45C C49U | ≤ 0.5
75 | C27U C46G C66G A69G | ≤ 0.5
76 | U28C A37C A40U G63A A70C | ≤ 0.5
77 | C27U C33U G51A | 0.612
78 | U28C | 0.981
79 | U28A | 0.892
80 | U28C A43U G48C C60G | ≤ 0.5
81 | C27U C30U U53A C66U | ≤ 0.5
82 | C27U U59C A69U | 0.795
83 | U28A C31G U35A U47A U54A | ≤ 0.5
84 | U28A G56A | 0.796
85 | C27U C33G C34U C61U G67A G68C | ≤ 0.5
86 | U28A C31U A65U | 0.546
87 | U28A G52A | 0.705
88 | C27U U47C A69U | 0.838
89 | U28A A43U U53A | ≤ 0.5
90 | U28A G44A G50A A57G G68C | ≤ 0.5
91 | U28A C33U C55G A70U | ≤ 0.5
92 | C27U G51C C61G | ≤ 0.5
93 | C27U C31G C55G | ≤ 0.5
94 | C27U C34U A45G U47C C60G | ≤ 0.5
95 | C27U C31A A57U | ≤ 0.5
96 | U28C C29U A45C | 0.545

Row | Variant | yeast fitness
97 | C27U U35C A36G | 0.566
98 | U28A A70U | 0.738
99 | U28A U35C A37C | 0.647
100 | U28C A37C A40U A65U | ≤ 0.5
101 | U28A A36U G52A | 0.777
102 | C27U G51C C55A C66U | 0.53
103 | U28A A57G | 0.688
104 | U28A C30A G67U | 0.642
105 | U28A G58C G68C | ≤ 0.5
106 | U28C A70G | 0.92
107 | U28C C30U C49U | ≤ 0.5
108 | U28A C62U | 0.86
109 | U28A A40U C49U C60A G63A | ≤ 0.5
110 | U28A G68U | 0.762
111 | U28A G68C | 0.707
112 | U28A C33G | 0.618
113 | U28C A42G A65G | 0.598
114 | C27U G44C G68A | 0.666
115 | C27U C31G A43C C49G G52C U59A | 0.54
116 | C27U C31G A43C C49G G52C U59G | ≤ 0.5
117 | C27U G50A G52A U59C C66U | 0.53
118 | U28C A69U | 0.893
119 | U28A C31U C34U | ≤ 0.5
120 | C27U C33U A37U G51A A70G | 0.552

Row | Variant | yeast fitness
121 | C27U C33G C34G G44A G50A G52A G56A | ≤ 0.5
122 | C27U U28C | 0.903
123 | C27U U28A | 0.699
124 | C27U G38A C61U C66A | ≤ 0.5
125 | U28A G48A G58C C66G | ≤ 0.5
126 | C27U C31U A40U A45U C49G A65C | ≤ 0.5
127 | U28A A45C A65C | ≤ 0.5
128 | U28A A36G A57U A69U | ≤ 0.5
129 | U28A C29A C46U C55G | ≤ 0.5
130 | C27U C49A U64C | 0.756
131 | U28C C30U | 0.767
132 | U28C C30G | 0.667
133 | C27U C34G A45U C60A | ≤ 0.5
134 | C27U C31G A43C C49G G52C | ≤ 0.5
135 | C27U G51A U53A G63C | ≤ 0.5
136 | C27U U47C C55U C62G A69U | ≤ 0.5
137 | C27U G51A U59A | 0.568
138 | U28C C31U G51A G63C | ≤ 0.5
139 | U28A U32G A69U | ≤ 0.5
140 | U28C A43C G44C | ≤ 0.5
141 | C27U C55U G56A A57C | 0.526
142 | C27U C30U C62A | 0.564
143 | U28A C29U A45C | 0.522
144 | U28C C31U A36G G63C | ≤ 0.5

Row | Variant | yeast fitness
145 | U28A C33G A43C G63A | 0.524
146 | U28A C66U G68A | ≤ 0.5
147 | C27U U28G C31A C46U | ≤ 0.5
148 | U28A A36G | 0.73
149 | U28A A36U | 0.564
150 | U28A G39C | 0.552
151 | U28A G67A | 0.628
152 | C27U C33U C60G | 0.628
153 | U28A U47C | 0.858
154 | U28A U47G | 0.535
155 | C27U C34G C62A | 0.586
156 | C27U G51C U59C G63A | ≤ 0.5
157 | C27U G48A U59A | 0.684
158 | U28A C33G A43C C61U A69U | ≤ 0.5
159 | C27U C49U | 1
160 | U28A A45C | 0.79
161 | U28A C31G U35C C60U C61U | ≤ 0.5
162 | C27U C30U | 0.825
163 | C27U G41C | 0.898
164 | U28A C60U | 0.64
165 | U28A A40C | 0.961
166 | U28A G56A C62A | 0.582
167 | C27U C33A C60U C62G | ≤ 0.5
